Data taken from ChEMBL document CHEMBL4732139, “Novel N-Methylated Cyclodepsipeptide Prodrugs for Targeted Cancer Therapy” (J Med Chem, 2021).
Active and inactive are the calls of the source. No cut-off for these calls is given here. Where a SMILES comes first, the peptide text is derived from it. Bridges are numbered along the chain shown (N, C = ends). [ ]: non-standard residue; d: D form. The star is where a group is joined. NMe2Val = CC(C)[C@@H](C(=O)*)N(C)C; NMeI = CC[C@H](C)[C@H](NC)C(=O)O; NMeT = CN[C@H](C(=O)O)[C@@H](C)O; NMeL = CN[C@@H](CC(C)C)C(=O)O; dHiv = CC(C)[C@@H](O)C(=O)O; NMeA = CN[C@@H](C)C(=O)O; dNMeA = CN[C@H](C)C(=O)O

Experiments:
[1] = Stability in PBS at 37 degC assessed as parent intact compound remaining level at 50 uM after 24 hrs by RP-HPLC analysis; assay type: physicochemical; conditions: read-out: Stabilty
Method in brief: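 50 μM compound in 10% DMSO/PBS without DTT or cathepsin B at 37 °C. Sampled at 0, 4, 8, 12 and 24 h and analyzed by RP-HPLC (C18, 10−100% CH₃CN/0.1% TFA over 20 min). Three repeats.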

[2] = Drug metabolism in PBS at 37 degC assessed as metabolite-1a formation at 50 uM in presence of DTT after 30 mins by RP-HPLC analysis
Method in brief: (§1)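 50 μM conjugate (from 2 mM DMSO stock) in 10% DMSO/PBS with 150 μM DTT (final) at 37 °C. Aliquots taken at 30, 60 and 90 min for RP-HPLC: C18, 10−100% CH₃CN over 20 min in 0.1% TFA water, 0.5 mL/min, detection at 220 and 254 nm. Three repeats.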

[3] = Drug metabolism in PBS at 37 degC assessed as metabolite-1a formation at 50 uM in presence of DTT after 30 to 90 mins by RP-HPLC analysis; conditions: time 30-90 min; method in brief: as §1
[4] = Drug metabolism in PBS at 37 degC assessed as parent compound disappearance at 50 uM in presence of DTT after 90 mins by RP-HPLC analysis; method in brief: as §1
BT-549 [5] = experiment: Cytotoxicity in human BT-549 cells assessed as reduction in cell viability incubated for 72 hrs by CCK8 assay; assay type: functional, cell-based
Method in brief: (§2)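 CCK-8 viability assay with a 72 h treatment. Cells seeded at 3000−4000/well and preincubated overnight. Concentration gradient applied in quadruplicate. Then 10% CCK-8 for 1 h at 37 °C and A450 read. IC50 by log(inhibitor)-response fitting.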

A549 [6] = experiment: Cytotoxicity in human A549 cells assessed as reduction in cell viability incubated for 72 hrs by CCK8 assay; assay type: functional, cell-based; method in brief: as §2
BT-549 [7] = experiment: Cytotoxicity in human BT-549 cells assessed as reduction in cell viability incubated for 48 hrs in absence of GSH-OEt by CCK8 assay; assay type: functional, cell-based; conditions: BT-549, 48 h
Method in brief: (§3)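 Cells grown in high-glucose DMEM with 10% FBS and penicillin/streptomycin at 37 °C, 5% CO₂. 3000−4000 cells/well seeded and preincubated overnight. Treated with a concentration gradient in quadruplicate for 48 h. Medium then replaced with 10% CCK-8 in fresh medium for 1 h at 37 °C, A450 read. IC50 from log(inhibitor)-response fit, mean SD of three independent experiments.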

A549 [8] = experiment: Cytotoxicity in human A549 cells assessed as reduction in cell viability incubated for 48 hrs in absence of GSH-OEt by CCK8 assay; assay type: functional, cell-based; conditions: A549, 48 h; method in brief: as §3
A549 [9] = experiment: Cytotoxicity in human A549 cells assessed as reduction in cell viability incubated for 48 hrs in presence of GSH-OEt by CCK8 assay; assay type: functional, cell-based; conditions: A549, 48 h
Method in brief: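 A549 cells preincubated 2 h with 1 mM GSH-OEt, then exposed to compound for 48 h. Viability by CCK-8. Remaining steps: overnight-seeded cells (3000−4000/well), quadruplicate wells, 10% CCK-8 for 1 h at 37 °C, A450. IC50 by log(inhibitor)-response fit, mean of triplicate.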

[10] = Toxicity in Balb/c mouse assessed as induction of weight loss at 5 mg/kg, iv dosed every 2 days for total 10 times and measured on day 21; assay type: organism-based; conditions: in vivo, 504 h, time 21 day
Method in brief: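 Six-week male Balb/c nude mice, n = 3 per group, given various doses by i.v. injection every 2 days. Body weight monitored.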

[11] = Toxicity in Balb/c mouse xenografted with human A549 cells assessed as induction of weight loss at 5 mg/kg, iv dosed every 2 days for total 10 times and measured on day 21; assay type: organism-based; conditions: in vivo, 504 h, time 21 day
Method in brief: (§4)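 Six-week male Balb/c nude mice; 1 × 10⁷ A549 cells washed in cold PBS, suspended in serum-free high-glucose DMEM, injected s.c. in right flank. At ~50 mm³ (L × W × 1/2 W), randomized into two groups, n = 7 each. 5 mg/kg in 10% DMSO/PBS (1 mg/mL) given i.v. via tail vein every 2 days ×10. Vehicle control 10% DMSO/PBS. Tumor size and body weight measured before each injection. Tumors excised and weighed at end.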

[12] = Toxicity in Balb/c mouse xenografted with human A549 cells assessed as induction of side effect at 5 mg/kg, iv dosed every 2 days for total 10 times and measured on day 21; assay type: organism-based; conditions: in vivo; method in brief: as §4
A549 [13] = experiment: Antitumor activity against human A549 cells xenografted in Balb/c mouse assessed as reduction in tumor size at 5 mg/kg, iv dosed every 2 days for total 10 times and measured on day 21; assay type: functional, organism-based; conditions: time 21.0 day; method in brief: as §4
A549 [14] = experiment: Antitumor activity against human A549 cells xenografted in Balb/c mouse assessed as reduction in tumor growth at 5 mg/kg, iv dosed every 2 days for total 10 times and measured on day 21; assay type: functional, organism-based; conditions: time 21.0 day; method in brief: as §4
A549 [15] = experiment: Antitumor activity against human A549 cells xenografted in Balb/c mouse assessed as reduction in tumor mass at 5 mg/kg, iv dosed every 2 days for total 10 times and measured on day 21 relative to untreated control; assay type: functional; conditions: time 21 day; method in brief: as §4
BT-549 [16] = experiment: Cytotoxicity in human BT-549 cells assessed as reduction in cell viability incubated for 48 hrs by CCK8 assay; assay type: functional, cell-based; method in brief: as §3
A549 [17] = experiment: Cytotoxicity in human A549 cells assessed as reduction in cell viability incubated for 48 hrs by CCK8 assay; assay type: functional, cell-based; method in brief: as §3
[18] = Toxicity in Balb/c mouse assessed as induction of weight loss at 1 mg/kg, iv dosed every 2 days and measured on day 3; assay type: organism-based; conditions: in vivo, 72 h, time 3 day
Method in brief: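 In vivo tolerability in six-week-old male Balb/c nude mice (n = 3 per group). Compounds were given intravenously every 2 days at various dosages, and body weight was followed over time.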

CC[C@H](C)[C@H]1C(=O)N[C@@H](C)C(=O)N(C)[C@@H](CC(C)C)C(=O)N[C@@H](Cc2ccc(OC)cc2)C(=O)N(C)[C@H](C)C(=O)O[C@H](C)[C@H](N(C)C(=O)[C@H](CC(C)C)N(C)C(=O)[C@H](C)N(C)C(=O)[C@H](OC(=O)[C@H](C(C)C)[N+](C)(C)Cc2ccc(NC(=O)OCCSSCCn3cc(CCC(=O)NCCCC[C@@H]4NC(=O)[C@@H](Cc5ccc(O)cc5)NC(=O)[C@H](CC(=O)O)NC(=O)CNC(=O)[C@H](CCCNC(=N)N)NC4=O)nn3)cc2)C(C)C)C(=O)N(C)[C@@H](C)C(=O)N1C.O=C([O-])C(F)(F)F
remaining at 24 h, 50 µM [1]: > 90%
Drug metabolism [2]: Metabolite detected
Drug metabolism [3]: Metabolite detected
Drug metabolism [4]: 100%
Activity (BT-549 [5]): Active
Activity (A549 [6]): Active
IC50 (BT-549 [7]): 0.311 µM
IC50 (A549 [8]): 0.262 µM
IC50 (A549 [9]): 0.0206 µM
Activity [10]: Non-Toxic
Activity [11]: Non-Toxic
Activity [12]: Non-Toxic
Activity (A549 [13]): Active
Activity (A549 [14]): Active
fold change (FC) (A549 [15]): 4

C#CCCC(=O)NCCCC[C@@H]1NC(=O)[C@@H](Cc2ccc(O)cc2)NC(=O)[C@H](CC(=O)O)NC(=O)CNC(=O)[C@H](CCCNC(=N)N)NC1=O
IC50 (BT-549 [16]; bt-549): Not Active
IC50 (A549 [17]; a549): Not Active
Activity (BT-549 [5]): inactive
Activity (A549 [6]): inactive

CC[C@H](C)[C@H]1C(=O)N[C@@H](C)C(=O)N(C)[C@@H](CC(C)C)C(=O)N[C@@H](Cc2ccc(OC)cc2)C(=O)N(C)[C@H](C)C(=O)O[C@H](C)[C@H](N(C)C(=O)[C@H](CC(C)C)N(C)C(=O)[C@H](C)N(C)C(=O)[C@H](OC(=O)[C@H](C(C)C)N(C)C)C(C)C)C(=O)N(C)[C@@H](C)C(=O)N1C (NMe2Val-[dHiv][NMeA][NMeL][NMeT][NMeA][NMeI]A[NMeL]Y(Me)[dNMeA]; ester 4-C)
IC50 (BT-549 [16]; Homo sapiens, BT-549, 48 h, read-out: IC50): 0.018 µM
IC50 (A549 [17]; Homo sapiens, A549, 48 h, read-out: IC50): 0.0191 µM
Activity (BT-549 [5]): Active
Activity (A549 [6]): Active
Activity [18]: Toxic
